Measurements pooled from the literature.
Each line is one published result; the experiments were not run side by side.
Cell line: K562
Read-out: cell growth or viability

SMILES	method	tested at	time	measurement	result
O=C(c1ccc(/C=C/c2n[nH]c3ccccc23)cc1)N1CCNCC1	–	–	–	GI50	~0.4 µM
Cc1nc(Nc2ncc(C(=O)Nc3c(C)cccc3Cl)s2)cc(N2CC[C@H](O)C2)n1	ATP luminescence	10 µM	72 h	inhibition	90%
CCN(CC)CCNC(=O)c1ccc(-c2nc3ccc4[nH]ncc4c3c3c2CCCC3)cc1	resazurin	–	72 h	GI50	3.6 µM
FC(F)(F)c1cc(OCc2cc(-c3ccccn3)no2)c2ccccc2n1	MTS	–	72 h	IC50	> 100 µM
O=C(Nc1ccc(OC(F)(F)Cl)cc1)c1cnc(N2CC[C@@H](O)C2)c(-c2cc[nH]n2)c1	ATP luminescence	–	72 h	EC50	0.005 µM
Nc1ccccc1NC(=O)c1ccc(Cn2cnc3c(Nc4ccc(Br)cc4F)ncnc32)cc1	MTT	–	72 h	IC50	30.1 µM
FC(F)(F)c1cc(OCc2cc(-c3ccccc3)no2)c2ccccc2n1	MTS	–	72 h	IC50	> 100 µM
Cc1n[nH]c2ccc3nc(-c4ccc(C(=O)N(C)CCN(C)C)cn4)c4c(c3c12)CCCCC4	resazurin	–	72 h	GI50	> 10 µM
O=c1cc(OCc2cc(-c3ccccn3)no2)c2ccccc2o1	MTS	–	72 h	IC50	> 100 µM
CN(C)CCNC(=O)c1ccc(-c2nc3ccc4[nH]ncc4c3c3c2CC(C)(C)CC3)cc1	resazurin	–	72 h	GI50	3.7 µM
C=C(NC(=O)C(=C)NC(=O)c1csc(C2=N[C@@H]3c4csc(n4)[C@H]4NC(=O)c5csc(n5)[C@H]([C@](C)(O)[C@@H](C)O)NC(=O)[C@H]5CSC(=N5)/C(=C/C)NC(=O)[C@H]([C@@H](C)O)NC(=O)c5csc(n5)[C@]3(CC2)NC(=O)[C@H](C)NC(=O)C(=C)NC(=O)[C@H](C)NC(=O)[C@H]([C@@H](C)CC)N[C@@H]2C=Cc3c([C@H](C)O)cc(nc3[C@H]2O)C(=O)O[C@@H]4C)n1)C(N)=O	–	–	–	EC50	0.6 µM
Nc1ccccc1NC(=O)c1ccc(Cn2cnc3c(Nc4ccc(Cl)cc4)ncnc32)cc1	MTT	–	72 h	IC50	17.5 µM
N#Cc1ccc(-c2cc(COc3cc(=O)oc4ccccc34)on2)cc1	MTS	–	72 h	IC50	> 100 µM
O=C(NC1CC1)c1ccc(-c2nc3ccc4[nH]ncc4c3c3c2CCCC3)cc1	resazurin	–	72 h	GI50	4.1 µM
